Key:
Homo sapiens [1] = species on record: Homo sapiens; assay: Selectivity ratio of Ki for human F9a to Ki for human alpha-thrombin
Serine protease 1 = Serine protease 1 (Homo sapiens, UniProt P07477); assay: Inhibition of human trypsin 1 using S-2222 as substrate preincubated for 300 secs followed by substrate addition measured after 40 mins
How it was run: (§1)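 Human proteases assayed at one substrate concentration with ten inhibitor concentrations at 37 °C, ≤1.3% DMSO, in an enzyme-specific Tris-HCl pH 7.4 buffer. Enzyme and inhibitor preincubated 300 s, then substrate added; absorbance read at 405 nm after 40 min. IC50 converted to Ki by IC50 = Ki(1+S/KM), using KM measured under assay conditions.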

[2] = Drug level in human liver microsomes treated with treated with 25-Chloro-5,18-dimethyl-13,14,17,20,22,23-hexahydro-1H,7H-15,19-methano-8,12-(metheno)-4,6,2,14,15,22-benzodioxatetraazacyclopentacosine-3,7,21,28(2H,16H)-tetrone in absence of NADPH; type: ADME, Microsome
Plasma = assay: Anticoagulant activity in human citrated plasma assessed as concentration required to double activated partial thromboplastin time after 3 mins by coagulation analyser; type: functional, cell-free; conditions: 0.05 h
[3] = Apparent terminal half life in Han Wistar rat at 1 umol/kg, po administered via gavage by LC-MS/MS method; type: ADME, organism-based; conditions: in vivo, read-out: betat1/2(app) (converted)
How it was run: (§2)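 Male Han Wistar rats, cannulated in the carotid artery for sampling and the jugular vein for i.v. dosing, one week before the study (two days before for intraduodenal dosing). Single doses: 0.5 µmol/kg i.v., or 1 µmol/kg by gavage or intraduodenally. Vehicles were 5% mannitol in water or DMA:TEG:water (1:1:1). Plasma sampled up to 24 h and analysed by LC-MS/MS. Non-compartmental analysis; means of n=3, with F from mean AUCinf.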

Coagulation factor XI = Coagulation factor XI (Homo sapiens, UniProt P03951); assay: Inhibition of human F11a using S-2366 as substrate preincubated for 300 secs followed by substrate addition measured after 40 mins; how it was run: as §1
Prothrombin = Prothrombin (Homo sapiens, UniProt P00734); assay: Inhibition of human alpha-thrombin using S-2366 as substrate after 40 mins
[4] = Drug level in rat hepatocytes treated with 25-Chloro-5,18-dimethyl-13,14,17,20,22,23-hexahydro-1H,7H-15,19-methano-8,12-(metheno)-4,6,2,14,15,22-benzodioxatetraazacyclopentacosine-3,7,21,28(2H,16H)-tetrone assessed as esterase-mediated compound formation at 4 uM after 40 mins by ultraperformance liquid chromatographic method; type: ADME, cell-based; conditions: isolated protein
Homo sapiens [5] = species on record: Homo sapiens; assay: Selectivity ratio of Ki for human F11a to Ki for human alpha-thrombin
Homo sapiens [6] = species on record: Homo sapiens; assay: Selectivity ratio of Ki for human F10a to Ki for human alpha-thrombin
[7] = Drug level in human liver microsomes treated with treated with 25-Chloro-18-methyl-13,14,17,20,22,23-hexahydro-1H,7H-15,19-methano-8,12-(metheno)-4,6,2,14,15,22-benzodioxatetraazacyclopentacosine-3,7,21,28(1H,16H)-tetrone in presence of NADPH; type: ADME, Microsome
[8] = Intrinsic clearance in Sprague-Dawley rat liver microsomes at 1 umol/L after 7 to 30 mins by LC-MS/MS method; type: ADME, Microsome; conditions: read-out: CLH
[9] = Drug level in human liver microsomes treated with treated with 25-Chloro-18-methyl-13,14,17,20,22,23-hexahydro-1H,7H-15,19-methano-8,12-(metheno)-4,6,2,14,15,22-benzodioxatetraazacyclopentacosine-3,7,21,28(1H,16H)-tetrone in absence of NADPH; type: ADME, Microsome
[10] = Cmax in Han Wistar rat at 1 umol/kg, po administered via gavage by LC-MS/MS method; type: ADME, organism-based; parameters: dose 1 umol/kg, route oral; conditions: in vivo; how it was run: as §2
Coagulation factor IX = Coagulation factor IX (Homo sapiens, UniProt P00740); assay: Inhibition of human F9a using pefachrome F9a as substrate preincubated for 300 secs followed by substrate addition measured after 40 mins
[11] = Solubility of the compound in phosphate buffer at pH 7.4 at 25 degC after 24 hrs by ultraperformance LC/MS/MS method
physchem = conditions: 1-octanol/phosphate buffer, pH 7.4
[12] = AUCinfinity in Han Wistar rat at 1 umol/kg, po administered via gavage by LC-MS/MS method; type: ADME, organism-based; parameters: dose 1 umol/kg, time infinity, route oral; conditions: in vivo; how it was run: as §2
[13] = Drug level in human hepatocytes treated with 25-Chloro-5,18-dimethyl-13,14,17,20,22,23-hexahydro-1H,7H-15,19-methano-8,12-(metheno)-4,6,2,14,15,22-benzodioxatetraazacyclopentacosine-3,7,21,28(2H,16H)-tetrone assessed as esterase-mediated compound formation at 4 uM after 40 mins by ultraperformance liquid chromatographic method; type: ADME, cell-based; conditions: isolated protein
How it was run: (§3)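 Cryopreserved human hepatocytes at 10^6 viable cells/mL, thawed and pre-warmed 10 min at 37 °C. Compound added from CH3CN stock at 4 µM final. Incubated 40 min, then quenched in cold CH3CN, with compound-free incubations as blanks. Metabolites assigned by LC-MS product ion spectra.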

[14] = Clearance in Han Wistar rat at 0.5 umol/kg, iv by LC-MS/MS method; type: ADME, organism-based; conditions: in vivo; how it was run: as §2
[15] = Apparent permeability across apical to basolateral side in human Caco2 cells at 10 uM after 45 to 120 mins by ultraperformance LC/MS/MS method; conditions: Caco-2
[16] = Drug level in human hepatocytes treated with 25-Chloro-18-methyl-13,14,17,20,22,23-hexahydro-1H,7H-15,19-methano-8,12-(metheno)-4,6,2,14,15,22-benzodioxatetraazacyclopentacosine-3,7,21,28(1H,16H)-tetrone assessed as esterase-mediated compound formation at 4 uM after 40 mins by ultraperformance liquid chromatographic method; type: ADME, cell-based; conditions: isolated protein; how it was run: as §3
[17] = Oral bioavailability in Han Wistar rat at 1 umol/kg administered via gavage by LC-MS/MS method; type: ADME, organism-based; conditions: in vivo; how it was run: as §2
Homo sapiens [18] = species on record: Homo sapiens; assay: Selectivity ratio of Ki for human tissue factor/F7a to Ki for human alpha-thrombin
[19] = Efflux ratio of apparent permeability across basolateral to apical over apical to basolateral side in human Caco2 cells at 10 uM after 45 to 120 mins by ultraperformance LC/MS/MS method; conditions: Caco-2
[20] = AUCinfinity in Han Wistar rat at 0.5 umol/kg, iv by LC-MS/MS method; type: ADME, organism-based; parameters: dose 0.5 umol/kg, time infinity, route intravenous; conditions: in vivo; how it was run: as §2
Cytochrome P450 3A4 = Cytochrome P450 3A4 (Homo sapiens, UniProt P08684); assay: Inhibition of human CYP3A4; type: ADME
Homo sapiens [21] = species on record: Homo sapiens; assay: Selectivity ratio of Ki for human plasmin to Ki for human alpha-thrombin
[22] = Volume of distribution at steady state in Han Wistar rat at 0.5 umol/kg, iv by LC-MS/MS method; type: ADME, organism-based; conditions: in vivo, read-out: Vdss; how it was run: as §2
[23] = Inhibition of human tissue factor/F7a using spectrozyme as substrate preincubated for 300 secs followed by substrate addition measured after 40 mins; how it was run: as §1
[24] = Apparent terminal half life in Han Wistar rat at 0.5 umol/kg, iv by LC-MS/MS method; type: ADME, organism-based; conditions: in vivo, read-out: betat1/2(app) (converted); how it was run: as §2
Plasminogen = Plasminogen (Homo sapiens, UniProt P00747); assay: Inhibition of human plasmin using S-2366 as substrate preincubated for 300 secs followed by substrate addition measured after 40 mins; how it was run: as §1
[25] = rat, isolated protein, 40 min, 4 µM
Coagulation factor X = Coagulation factor X (Homo sapiens, UniProt P00742); assay: Inhibition of human F10a using S-2765 as substrate preincubated for 300 secs followed by substrate addition measured after 40 mins; how it was run: as §1
Rattus norvegicus = species on record: Rattus norvegicus; assay: Antithrombotic activity in rat caval vein thrombosis model assessed as prevention of venous thrombosis; type: functional, organism-based
[26] = target: Thrombin & trypsin (Homo sapiens) (UniProt P00734+P07477+P07478+P35030); assay: Selectivity ratio of Ki for human trypsin 1 to Ki for human alpha-thrombin; type: protein assay
[27] = Drug level in human liver microsomes treated with treated with 25-Chloro-5,18-dimethyl-13,14,17,20,22,23-hexahydro-1H,7H-15,19-methano-8,12-(metheno)-4,6,2,14,15,22-benzodioxatetraazacyclopentacosine-3,7,21,28(2H,16H)-tetrone in presence of NADPH; type: ADME, Microsome

Chain of Coagulation factor X (P00742 41-179 limits assumed): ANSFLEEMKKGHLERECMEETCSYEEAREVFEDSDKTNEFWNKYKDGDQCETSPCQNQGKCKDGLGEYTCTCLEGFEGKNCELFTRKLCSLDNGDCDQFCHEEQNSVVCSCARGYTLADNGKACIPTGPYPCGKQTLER
Chain of Coagulation factor X (P00742 235-488 limits assumed): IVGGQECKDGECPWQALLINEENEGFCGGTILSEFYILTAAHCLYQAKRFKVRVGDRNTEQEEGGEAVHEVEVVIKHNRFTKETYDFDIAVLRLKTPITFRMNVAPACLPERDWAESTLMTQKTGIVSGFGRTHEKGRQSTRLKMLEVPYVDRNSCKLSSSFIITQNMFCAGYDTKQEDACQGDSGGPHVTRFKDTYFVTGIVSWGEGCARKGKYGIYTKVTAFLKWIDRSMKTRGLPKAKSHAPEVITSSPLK
Chain of Plasminogen (P00747 97-580 limits assumed): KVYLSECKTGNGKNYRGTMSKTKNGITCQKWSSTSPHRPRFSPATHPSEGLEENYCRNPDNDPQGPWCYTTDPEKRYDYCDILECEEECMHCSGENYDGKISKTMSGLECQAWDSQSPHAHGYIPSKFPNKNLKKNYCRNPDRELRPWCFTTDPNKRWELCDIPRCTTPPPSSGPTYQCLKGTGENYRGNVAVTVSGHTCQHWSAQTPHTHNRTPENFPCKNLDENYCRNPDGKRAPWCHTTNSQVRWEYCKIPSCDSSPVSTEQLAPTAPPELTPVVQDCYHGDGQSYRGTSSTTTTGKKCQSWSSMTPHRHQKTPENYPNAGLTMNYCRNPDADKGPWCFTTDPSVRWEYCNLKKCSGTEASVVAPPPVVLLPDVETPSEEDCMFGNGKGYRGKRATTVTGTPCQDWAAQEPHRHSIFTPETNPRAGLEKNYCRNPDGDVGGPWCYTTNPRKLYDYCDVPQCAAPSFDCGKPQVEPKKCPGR
Chain of Plasminogen (P00747 581-810 limits assumed): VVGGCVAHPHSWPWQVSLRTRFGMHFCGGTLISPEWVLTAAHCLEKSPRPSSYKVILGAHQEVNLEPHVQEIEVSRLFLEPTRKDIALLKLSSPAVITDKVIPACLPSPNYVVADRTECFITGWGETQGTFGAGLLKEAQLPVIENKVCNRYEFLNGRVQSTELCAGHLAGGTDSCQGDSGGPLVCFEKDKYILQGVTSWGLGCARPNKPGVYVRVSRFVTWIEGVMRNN
Chain of Coagulation factor XI (P03951 19-387 limits assumed): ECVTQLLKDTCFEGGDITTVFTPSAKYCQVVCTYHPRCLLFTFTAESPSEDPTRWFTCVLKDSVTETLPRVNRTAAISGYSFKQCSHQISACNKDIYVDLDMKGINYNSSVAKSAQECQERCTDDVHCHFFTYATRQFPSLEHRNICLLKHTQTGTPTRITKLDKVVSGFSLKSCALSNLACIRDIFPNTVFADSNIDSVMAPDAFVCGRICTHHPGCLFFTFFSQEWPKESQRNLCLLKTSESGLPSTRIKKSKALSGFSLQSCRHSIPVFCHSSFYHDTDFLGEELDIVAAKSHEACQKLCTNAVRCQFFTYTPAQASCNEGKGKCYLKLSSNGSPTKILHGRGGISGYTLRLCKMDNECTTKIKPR
Chain of Coagulation factor XI (P03951 388-625 limits assumed): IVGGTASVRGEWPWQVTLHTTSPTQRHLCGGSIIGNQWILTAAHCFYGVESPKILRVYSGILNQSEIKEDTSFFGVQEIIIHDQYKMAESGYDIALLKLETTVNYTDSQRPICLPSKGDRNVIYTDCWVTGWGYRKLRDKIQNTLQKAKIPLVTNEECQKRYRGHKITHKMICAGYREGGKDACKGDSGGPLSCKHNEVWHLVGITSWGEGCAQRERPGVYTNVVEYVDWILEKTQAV
Chain of Cytochrome P450 3A4 (P08684 whole entry): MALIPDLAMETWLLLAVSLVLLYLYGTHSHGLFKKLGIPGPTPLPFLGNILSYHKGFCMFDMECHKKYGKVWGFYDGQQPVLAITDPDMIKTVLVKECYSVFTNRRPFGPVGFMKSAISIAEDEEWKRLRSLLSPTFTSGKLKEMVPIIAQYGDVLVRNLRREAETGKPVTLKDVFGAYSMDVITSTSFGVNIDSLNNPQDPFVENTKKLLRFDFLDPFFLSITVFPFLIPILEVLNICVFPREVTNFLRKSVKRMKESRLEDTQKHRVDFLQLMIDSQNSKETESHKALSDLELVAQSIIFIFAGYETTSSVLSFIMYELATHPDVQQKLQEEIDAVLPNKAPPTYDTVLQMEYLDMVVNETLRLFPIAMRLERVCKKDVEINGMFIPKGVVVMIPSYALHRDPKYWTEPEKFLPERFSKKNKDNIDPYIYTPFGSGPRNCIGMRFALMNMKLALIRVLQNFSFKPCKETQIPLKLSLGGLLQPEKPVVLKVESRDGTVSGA
Chain of Serine protease 1 (P07477 whole entry): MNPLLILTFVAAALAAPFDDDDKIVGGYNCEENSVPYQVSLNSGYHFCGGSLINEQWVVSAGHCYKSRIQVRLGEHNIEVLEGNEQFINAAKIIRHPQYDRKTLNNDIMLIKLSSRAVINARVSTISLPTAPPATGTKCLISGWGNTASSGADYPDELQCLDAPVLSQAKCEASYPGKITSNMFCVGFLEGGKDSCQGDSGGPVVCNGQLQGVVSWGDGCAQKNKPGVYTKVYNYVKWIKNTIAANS
Chain of Coagulation factor IX (P00740 47-191 limits assumed): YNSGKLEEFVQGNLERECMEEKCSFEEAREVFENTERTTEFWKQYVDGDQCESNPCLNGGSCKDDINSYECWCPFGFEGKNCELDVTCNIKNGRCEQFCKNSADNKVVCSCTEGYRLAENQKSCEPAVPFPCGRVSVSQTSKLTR
Chain of Coagulation factor IX (P00740 227-461 limits assumed): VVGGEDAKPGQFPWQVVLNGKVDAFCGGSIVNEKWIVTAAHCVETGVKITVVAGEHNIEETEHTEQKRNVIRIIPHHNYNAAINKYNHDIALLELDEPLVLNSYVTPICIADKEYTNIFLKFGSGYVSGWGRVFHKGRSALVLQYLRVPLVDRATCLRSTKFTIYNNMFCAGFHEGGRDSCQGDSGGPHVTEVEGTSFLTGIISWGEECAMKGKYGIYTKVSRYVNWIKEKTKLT

In the case of `CC1=C(CC(=O)NCc2cc(Cl)ccc2CN)C(=O)N(NCc2cccc(C(=O)O)c2)CC1`, the Ratio Ki (Homo sapiens [1]) is reported as > 1000, the Ki (Serine protease 1) is reported as > 5.4 µM and the Drug metabolism [2] is reported as “Metabolite_Detected”. The IC50 (Plasma) was 1.2 µM, the half-life [3] was 33.6 min and the Ki (Coagulation factor XI) was > 19 µM. For the same compound, the Ki (Prothrombin) was 0.0046 µM, the Drug metabolism [4] was “Metabolite_Detected” and the Ratio Ki (Homo sapiens [5]) was > 1000. For the same compound, the Ratio Ki (Homo sapiens [6]) was > 1000, the Drug metabolism [7] was “Metabolite_Detected” and the microsomal CLint at 1 µM [8] was < 15 µL/min/mg. The Drug metabolism [9] was “Metabolite_Detected”, the Cmax [10] was 4 nM and the Ki (Coagulation factor IX) was > 29 µM. The solubility at 24 h [11] was > 100 µM, the logD at 3 h (physchem) was -0.5 and the AUC(0-inf) [12] was 0.0025 µM·h. For the same compound, the Drug metabolism [13] was “Metabolite_Detected”, the clearance [14] was 32.4 mL/min/kg and the Papp A→B at 10 µM [15] was 0.1 ×10⁻⁶ cm/s. The Drug metabolism [16] was “Metabolite_Detected”, the bioavailability [17] was 0.5% and the Ratio Ki (Homo sapiens [18]) was > 1000. For the same compound, the efflux ratio at 10 µM [19] was 2.4, the AUC(0-inf) [20] was 0.258 µM·h and the IC50 (Cytochrome P450 3A4) was > 50 µM. The Ratio Ki (Homo sapiens [21]) was > 1000, the Vd [22] was 0.23 L/kg and the Ki [23] was > 33 µM. For the same compound, the half-life [24] was 21 min, the Ki (Plasminogen) was > 19 µM and the Drug metabolism [25] was “Metabolite_Detected”. The Ki (Coagulation factor X) was > 17 µM, the IC50 (Rattus norvegicus) was 0.097 µM and the Ratio Ki [26] was > 1000. For the same compound, the Drug metabolism [27] was “Metabolite_Detected”.
